From PubChem BioAssay
A selection: hits, their analogues and other compounds. The true share with any hit is near 0.51%.
PolyA inhibitor: yeast polyadenylation inhibition; actives 0.02% (n = 300,000); AID 1875; activity score, % at 12 µM; S. cerevisiae SKY197-pL101 polyadenylation reporter, beta-gal luminescence; efflux-impaired pdr1/pdr3 knockout yeast; score 100 = 6 SD above DMSO;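 active means lowest replicate activity score at least 50, where 100 means six control SD above control mean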;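 further: yeast exposed to compound for 9 h at 30 °C; higher score means more reporter readthrough which indicates perturbed polyadenylation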
aDG glyco act: alpha-DG glycosylation activation. actives 0.22% (n = 360,000). Pro5-aDG cells, alpha-DG glycosylation AlphaScreen (IIH6); 0% Pro5, 100% B10-LARGE cell signal. activation, % at 10 µM;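 active means activation of at least 8% versus controls, or a plate z-score of at least 8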;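 further: Pro5 are CHO cells carrying HIG-tagged alpha-DG that lacks glycosylation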
Rce1 inhib: inhibitors of yeast Ras-converting enzyme | Q03530 | yeast membranes, quenched prenylated peptide cleavage fluorescence | calls only | actives 0.27% (n = 290,000) | AID 2563;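 active means fall in fluorescence gain of 50% or more versus controls, with final raw signal at or below 3038400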;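 further: plate controls were neutral control wells for no effect and wells lacking membranes for full effect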
Target sequence (Q03530 whole entry, looked up): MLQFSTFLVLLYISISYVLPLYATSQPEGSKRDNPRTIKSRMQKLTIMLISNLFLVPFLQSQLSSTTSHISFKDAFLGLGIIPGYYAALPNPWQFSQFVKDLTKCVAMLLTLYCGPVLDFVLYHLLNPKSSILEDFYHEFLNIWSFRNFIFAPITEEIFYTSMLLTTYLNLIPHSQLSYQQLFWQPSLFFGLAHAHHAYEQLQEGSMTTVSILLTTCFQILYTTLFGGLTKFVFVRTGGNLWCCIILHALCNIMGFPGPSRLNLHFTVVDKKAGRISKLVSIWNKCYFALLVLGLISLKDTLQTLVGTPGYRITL
T cell modulator: T cell immune modulation candidate; 2C CD8+ T cell-vesicle binding, flow cytometry; active compounds read low; response (vesicle binding), % at 7 µM; actives 0.068% (n = 330,000); AID 2052;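 active means response, share of CD8 T cells binding vesicles, and their 90th percentile fluorescence all below set limits, cut at about 80% in these data, passing the limit was not always enough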;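 further: values below 100% mean blocked vesicle binding to the CD8+ T cells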
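Benchmarks: naked versus QL9-loaded vesicles / Assay system: purified 2C TCR transgenic mouse naive CD8+ T cells / Technique: high-throughput flow cytometry with anti-B7-1 and anti-CD8 staining / Timing: Cell–vesicle co-incubation 1.5 h at 37 °C, staining 20 min on ice / Read-out: percent CD8+ FL2 mean versus row control / Probe or stimulus: QL9-loaded Drosophila micro-vesicles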
* hit, by the source's call; i = inactive; x = not tested or not shown; + = active, no number.

SMILES	PolyA inhibitor	aDG glyco act	Rce1 inhib	T cell modulator
O=C1C(=O)c2ccccc2C(O)=C1CCCCl	-15.9	3.8*	i	395.6
COc1ccc(C(=O)CCS(=O)(=O)c2ccc(C)cc2)cc1OC	16.0	1.8	i	200.9
COc1ccc(CNC(=O)c2c(N)n(CCCN3CCOCC3)c3nc4ccccc4nc23)cc1	-3.1	2.0	+	449.8
COc1ccc(C2C(C(=O)N3CCOCC3)=C(C)NC3=C2C(=O)CC(C)(C)C3)c(OC)c1 (centres undefined)	3.0	0.0	i	280.0
O=S(=O)(NCC1CCCO1)c1ccc(-c2ccc(S(=O)(=O)NCC3CCCO3)cc2)cc1 (centres undefined)	-1.1	7.4*	i	263.1
Cn1cccc1Cc1nnc(SCC(=O)NCc2ccccc2Cl)n1-c1ccc(F)cc1	72.8*	-0.1	i	465.9
COc1ccc(-c2ccc3oc(-c4ccc(OC)cc4)c(-c4ccc(OC)cc4)c3c2)cc1	-21.2	-0.4	+	x
CN(C)CCNS(=O)(=O)c1ccc(N2CCN(c3ccc(F)cc3)CC2)c([N+](=O)[O-])c1	-5.0	9.1*	i	360.1
Cc1nc(-c2ccc(Cl)cc2)sc1C1(C)CC(c2ccccc2)=NO1 (centres undefined)	-14.3	0.1	i	x
COc1cccc(C2=Nn3c(nnc3-c3ccccc3O)SC2)c1	-26.5	-0.1	i	386.6
CC(C)(C)C(=O)/C=C/c1ccc(Oc2ccccc2)cc1	20.6	0.2	i	187.3
Brc1ccc2nc(-c3ccco3)c(CC3CCCCC3)n2c1	x	-0.2	x	x
Cn1c(N)c(C(=O)CSc2nn(-c3ccccc3)c(=S)s2)c(=O)n(C)c1=O	x	0.1	x	x
COc1ccc(NC(=O)CCN(c2ccc(OC)cc2)S(=O)(=O)c2ccc(C)c(C)c2)cc1	x	0.3	x	x
O=C(CN1C(=O)c2ccccc2S1(=O)=O)N1CCCCC1	-7.7	0.0	i	327.1
CCN(C(=O)Cn1c(=O)oc2ccccc21)c1ccc(C)c(C)c1	1.4	0.0	i	385.3
O=C(CNCc1cccc(Cl)c1)N1CCc2ccccc2C1	-5.1	0.3	i	102.8
CCC(C)Sc1ccc(-c2nc3ccccn3c2NCc2ccccc2)cc1OC (centres undefined)	x	0.5	x	323.1
Cc1ccc(CNC(=O)c2ccc(N3CCCC3=O)cc2)cc1	1.8	0.0	i	451.1
Nc1nonc1-n1nnc(C(=O)N/N=C/c2ccoc2)c1CSc1ccccc1	-14.7	0.2	+	340.5
O=C(CSCc1ccc(Br)cc1)Nc1ccc(S(=O)(=O)N2CCOCC2)cc1	2.6	-0.4	i	322.4
CC1=C(C)C(=O)C(N2CCOCC2)=CC1=O	-2.5	5.3*	i	x
Cc1nc(SCC(=O)NCCN2C(=O)CSC2=O)nc(C)c1C	x	0.2	x	120.5
CCOc1ccc(N(Cc2ccc(OC)cc2)C(=O)c2ccco2)cc1	-6.1	-0.4	+	207.5
O=C(COC(=O)CC1CCCCC1)Nc1c(Cl)cccc1Cl	x	-0.1	x	353.4
SMILES	PolyA inhibitor	aDG glyco act	Rce1 inhib	T cell modulator
C/C(N)=C(/C#N)C(=O)COC(=O)c1ccc(C#N)cc1	10.6	0.2	i	270.7
CCOc1ccc(S(=O)(=O)Nc2cc(SCC(=O)O)c(O)c3ccccc23)cc1	3.6	3.9*	i	150.0
Fc1ccc(-c2cc3nc(-c4ccccc4)cc(N4CCN(CCN5CCOCC5)CC4)n3n2)cc1	-10.2	0.7	+	x
COc1ccc(OC)c(NC(=O)c2ccccc2SC)c1	17.6	-0.2	i	160.1
O=[N+]([O-])c1cc(S(=O)(=O)N2CCCC2)ccc1NN=C1CCCCC1	-5.1	-0.1	+	232.8
C[n+]1c2n(c3ccccc31)N=C(c1cc(C(C)(C)C)c(O)c(C(C)(C)C)c1)CS2	-16.8	0.1	+	139.4
COc1cc(NC(=O)CSc2nnc3ccccn23)cc(OC)c1OC	x	-0.2	x	x
CC1=C(C(=O)N2CCOCC2)C(c2ccccc2F)C2=C(CC(C)(C)CC2=O)N1 (centres undefined)	-2.8	-0.2	+	416.5
COc1ccc(/C=N/NC(=O)CNC(=O)c2ccc3c(c2)OCCO3)c(C(=O)O)c1OC	18.3	0.0	i	370.6
CCOC(=O)c1ccccc1NS(=O)(=O)c1ccc(OCC)cc1	-24.2	0.0	i	414.6
CCNC(=S)N/N=C/c1cn(Cc2ccccc2F)c2ccccc12	-7.2	4.8	i	0.0
Cc1cc(O)c(/C=N/Nc2ccc(Cl)cc2)c(=O)o1	-25.3	6.5*	i	297.8
COc1ccc(CN(C)C(=O)Cn2cnc3c(NCc4ccccc4)ncnc32)cc1OC	x	-0.2	x	x
Cc1csc(NC(=O)c2ccccc2O)n1	6.7	0.0	+	315.0
CNC(=S)N/N=C/c1cn(Cc2c(F)cccc2Cl)c2ccccc12	-34.2	3.2	+	794.5
Cc1ccc(N=CC2=C(O)CC(C)(C)CC2=O)nc1	5.3	0.0	i	212.0
COc1ccc(S(=O)(=O)Nc2ccc(Cc3ccncc3)cc2)cc1C	-5.0	1.3	i	422.8
Cc1ccc(N=Cc2c(O)n(C)c(=O)n(C)c2=O)nc1	-0.1	-0.3	+	290.3
COc1nc(-c2ccccc2)ccc1-c1noc(-c2ccccc2F)n1	-9.2	-0.1	+	281.3
O=C1c2ccccc2C(=O)N1CCC#Cc1ccc2cc(CCCO)oc(=O)c2c1	x	-0.2	x	453.0
Cc1nc(-c2ccc(Cl)cc2)sc1C1(C)CC(c2ccccc2Br)=NO1 (centres undefined)	5.7	-0.1	+	x
N#Cc1cccc(N2[C@@H](Cc3cc4ccccc4n3Cc3ccccc3)COC[C@H]2Cc2ccc3ccccc3c2)c1	x	-0.2	x	x
CCN(CC)c1ccc(/C=N/NC(=S)NCc2ccc(OC)cc2)cc1	-5.8	0.3	+	539.7
COC(=O)[C@]1(C)N[C@H](CN(C)S(=O)(=O)c2ccc(C(C)(C)C)cc2)[C@@H]2C(=O)N(C)C(=O)[C@@H]21	x	0.2	x	214.9
CCc1cc(=O)oc2cc(OCC(=O)N3CCC(C(=O)O)CC3)ccc12	-12.8	0.2	+	251.1
SMILES	PolyA inhibitor	aDG glyco act	Rce1 inhib	T cell modulator
Cc1ccc(Cn2c(=N)n(CC(=O)c3ccccc3)c3ccccc32)cc1	-14.0	11.9*	i	131.1
COc1ccc(NC(=O)Nc2ccc(O)c3ccccc23)cc1	-9.1	x	i	37.0*
CC(C)Nc1ccc(Nc2ccnc3cc4ccccc4cc23)cc1	26.5	-0.7	i	84.3
COc1cc(C(=O)Nc2c(C(=O)O)[nH]c3ccc(Br)cc23)cc(OC)c1OC	3.4	0.0	i	363.4
COc1ccc2oc(-c3ccccc3)c(C(=O)N3CCOCC3)c2c1	-8.3	0.2	+	409.0
CCc1ccc(S(=O)(=O)Nc2cc(SCC(=O)O)c(O)c3ccccc23)cc1	7.4	8.1*	i	335.1
Nc1nc(N2CCN(C(=O)c3ccco3)CC2)nc2ccccc12	12.0	0.2	+	i
O=C(NCCC1=CCCCC1)c1c(O)nc2sccn2c1=O	-9.7	-0.2	i	348.3
Cc1ccc(S(=O)(=O)N2CCN(C(=O)CNC(=O)c3ccc(Cl)cc3)CC2)cc1	x	0.1	x	37.4*
